In ChEMBL document CHEMBL4177755, “Combating Drug-Resistant Fungi with Novel Imperfectly Amphipathic Palindromic Peptides” (J Med Chem, 2018):
Converted amounts (≈) assume the structure as drawn.

Experiments:
[1] = Cytotoxicity against mouse RAW264.7 cells assessed as cell viability at 2 to 64 uM after 24 hrs by MTT assay relative to control; type: cell-based; details: read-out: Activity
Method in brief: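 MTT viability assay. RAW264.7 or HEK293T cells at (1.0−2.0) × 10^5 per well were exposed to a peptide concentration series for 24 h at 37 °C in 5% CO2. MTT was then added at 0.5 mg/mL final for 4 h; formazan was dissolved in DMSO and read at 570 nm. Results average three independent trials.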

[2] = Antibacterial activity against Salmonella pullorum ATCC 7913 after 24 hrs; type: functional, Salmonella enterica subsp. enterica serovar Pullorum; details: Salmonella enterica, ATCC 7913, 24 h
Method in brief: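 Broth microdilution. Mid-log bacteria in MHB at a final (0.5−1) × 10^5 CFU/mL were mixed with equal volumes of peptide serially diluted in 0.2% BSA. Plates were incubated 24 h at 37 °C and read at A492. MIC is the lowest concentration inhibiting 95% of growth. Each test was repeated at least 3 times.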

[3] = tested on: Staphylococcus aureus; assay: Antibacterial activity against Staphylococcus aureus ATCC 29213 after 24 hrs; type: functional; details: ATCC 29213, 24 h
Method in brief: (§1)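 Modified NCCLS broth microdilution. Mid-log bacteria at (0.5−1) × 10^5 CFU/mL in MHB were mixed 1:1 with peptide serially diluted in 0.2% BSA and incubated 24 h at 37 °C. Absorbance was read at 492 nm; MIC is the lowest concentration inhibiting 95% of growth. At least 3 repeats.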

[4] = tested on: Staphylococcus aureus; assay: Antibacterial activity against Staphylococcus aureus ATCC 25923 after 24 hrs; type: functional; details: ATCC 25923, 24 h; method in brief: as §1
[5] = tested on: Escherichia coli; assay: Bactericidal activity against Escherichia coli ATCC 25922; type: functional; details: read-out: MBC99.9
Method in brief: (§2)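 Wells from the 24 h, 37 °C MHB microdilution plates (bacteria at a final (0.5−1) × 10^5 CFU/mL; peptide diluted in 0.2% BSA) were plated on agar and incubated overnight. MBC is the lowest concentration killing >99.9% of cells. Each test was reproduced at least 3 times.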

[6] = tested on: Salmonella typhimurium; assay: Bactericidal activity against Salmonella typhimurium ATCC 14028; type: functional, Salmonella enterica subsp. enterica serovar Typhimurium; details: Salmonella enterica, read-out: MBC99.9; method in brief: as §2
[7] = Bactericidal activity against Salmonella pullorum ATCC 7913; type: functional, Salmonella enterica subsp. enterica serovar Pullorum; details: Salmonella enterica, read-out: MBC99.9; method in brief: as §2
[8] = tested on: Staphylococcus epidermidis; assay: Bactericidal activity against Staphylococcus epidermidis ATCC 12228; type: functional; details: read-out: MBC99.9; method in brief: as §2
[9] = tested on: Candida albicans; assay: Antifungal activity against Candida albicans cgmcc 2.2086 after 48 hrs by broth microdilution method; type: functional; details: cgmcc 2.2086, 48 h
Method in brief: (§3)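 Modified CLSI M27-A2 broth microdilution. Yeast at (0.5−1) × 10^3 CFU/mL in MOPS-buffered RPMI 1640 was mixed 1:1 with peptide serially diluted in 0.2% BSA and incubated 48 h at 28 °C. Absorbance was read at 492 nm; MIC is the lowest concentration inhibiting 95% of growth. Triplicate, three biological replicates.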

[10] = tested on: Candida albicans; assay: Antifungal activity against Candida albicans SP3931 after 48 hrs by broth microdilution method; type: functional; details: SP3931, 48 h; method in brief: as §3
[11] = tested on: Candida albicans; assay: Antifungal activity against Candida albicans SP3903 after 48 hrs by broth microdilution method; type: functional; details: SP3903, 48 h; method in brief: as §3
[12] = tested on: Candida albicans; assay: Antifungal activity against Candida albicans SP3902 after 48 hrs by broth microdilution method; type: functional; details: SP3902, 48 h; method in brief: as §3
[13] = tested on: Candida albicans; assay: Antifungal activity against fluconazole-resistant Candida albicans 56452 after 48 hrs by broth microdilution method; type: functional; details: Candida albicans, 56452, 48 h; method in brief: as §3
[14] = tested on: Candida albicans; assay: Antifungal activity against fluconazole-resistant Candida albicans 56214 after 48 hrs by broth microdilution method; type: functional; details: Candida albicans, 56214, 48 h; method in brief: as §3
[15] = tested on: Candida albicans; assay: Antifungal activity against fluconazole-resistant Candida albicans 17546 after 48 hrs by broth microdilution method; type: functional; details: Candida albicans, 17546, 48 h; method in brief: as §3
[16] = tested on: Candida tropicalis; assay: Antifungal activity against Candida tropicalis cgmcc 2.1975 after 48 hrs by broth microdilution method; type: functional; details: cgmcc 2.1975, 48 h
Method in brief: (§4)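 Modified CLSI M27-A2 broth microdilution. Yeast were suspended in MOPS-buffered RPMI 1640 at a final (0.5−1) × 10^3 CFU/mL and mixed 1:1 with peptide serially diluted in 0.2% BSA. Plates were incubated 48 h at 28 °C and read at A492. MIC is the lowest concentration giving 95% inhibition. Run in triplicate with three biological replicates.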

[17] = tested on: Pichia kudriavzevii; assay: Antifungal activity against Candida krusei cgmcc 2.1857 after 48 hrs by broth microdilution method; type: functional; details: cgmcc 2.1857, 48 h; method in brief: as §4
[18] = tested on: Candida parapsilosis; assay: Antifungal activity against Candida parapsilosis cgmcc 2.3989 after 48 hrs by broth microdilution method; type: functional; details: Lodderomyces parapsilosis, cgmcc 2.3989, 48 h; method in brief: as §4
[19] = tested on: Candida albicans; assay: Fungicidal activity against Candida albicans SP3931 after 96 hrs; type: functional; details: SP3931, 96 h, read-out: MFC99.9
Method in brief: (§5)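 After the 48 h, 28 °C broth microdilution in MOPS-buffered RPMI 1640 (inoculum (0.5−1) × 10^3 CFU/mL), 50 μL from each well was plated on YM agar for a further 48 h at 28 °C. MFC is the lowest concentration killing at least 99.9% of cells. Triplicate, three biological replicates.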

[20] = tested on: Candida albicans; assay: Fungicidal activity against fluconazole-resistant Candida albicans 56214 after 96 hrs; type: functional; details: Candida albicans, 56214, 96 h; read-out: MFC99.9; method in brief: as §5
[21] = tested on: Candida albicans; assay: Fungicidal activity against Candida albicans 14936 after 96 hrs; type: functional; details: Candida albicans, 14936, 96 h; read-out: MFC99.9; method in brief: as §5
[22] = tested on: Candida albicans; assay: Fungicidal activity against fluconazole-resistant Candida albicans 17546 after 96 hrs; type: functional; details: Candida albicans, 17546, 96 h; read-out: MFC99.9; method in brief: as §5
[23] = tested on: Candida parapsilosis; assay: Fungicidal activity against Candida parapsilosis cgmcc 2.3989 after 96 hrs; type: functional; details: Lodderomyces parapsilosis, cgmcc 2.3989, 96 h; read-out: MFC99.9
Method in brief: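 Wells from the 48 h, 28 °C RPMI 1640/MOPS microdilution plates were plated on YM agar and incubated a further 48 h at 28 °C. MFC is the lowest concentration killing at least 99.9% of cells. Run in triplicate with three biological replicates.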

[24] = tested on: Escherichia coli; assay: Antibacterial activity against Escherichia coli ATCC 25922 after 18 hrs in presence of NaCl by broth dilution method; type: functional; details: ATCC 25922, 18 h
[25] = tested on: Escherichia coli; assay: Antibacterial activity against Escherichia coli ATCC 25922 after 18 hrs in presence of KCl by broth dilution method; type: functional; details: ATCC 25922, 18 h
[26] = tested on: Escherichia coli; assay: Antibacterial activity against Escherichia coli ATCC 25922 after 18 hrs in presence of MgCl2 by broth dilution method; type: functional; details: ATCC 25922, 18 h
[27] = tested on: Escherichia coli; assay: Antibacterial activity against Escherichia coli ATCC 25922 after 18 hrs in presence of FeCl3 by broth dilution method; type: functional; details: ATCC 25922, 18 h
[28] = tested on: Candida albicans; assay: Antifungal activity against Candida albicans cgmcc 2.2086 in presence of KCl by broth dilution method; type: functional
[29] = tested on: Candida albicans; assay: Antifungal activity against Candida albicans cgmcc 2.2086 in presence of NH4Cl by broth dilution method; type: functional
[30] = tested on: Candida albicans; assay: Antifungal activity against Candida albicans cgmcc 2.2086 in presence of FeCl3 by broth dilution method; type: functional
[31] = tested on: Candida albicans; assay: Antifungal activity against Candida albicans cgmcc 2.2086 in presence of 50% human heat-inactivated serum by broth dilution method; type: functional

Row | Compound | MIC95 [2] | MIC95 [3] | MIC95 [4] | MBC [5] | MBC [6] | MBC [7] | MBC [8] | MIC95 [9] | MIC95 [10] | MIC95 [11] | MIC95 [12] | MIC95 [13] | MIC95 [14] | MIC95 [15] | MIC95 [16] | MIC95 [17] | MIC95 [18] | MFC [19] | MFC [20] | MFC [21] | also measured
1 | H-RRIRIIIRIRR-NH2 | 2 µM | 4 µM | 4 µM | 4 µM | 4 µM | 4 µM | 4 µM | 2 µM | 2 µM | 1 µM | 2 µM | 1 µM | 1 µM | 2 µM | 1 µM | 2 µM | 4 µM | 4 µM | 2 µM | 2 µM | viability at 24 h, up to 64 µM [1]: > 85%; MFC [22]: 2 µM; MFC [23]: 8 µM; MIC [24]: 4 µM; MIC [25]: 4 µM; MIC [26]: 2 µM; MIC [27]: 4 µM; MIC [28]: 2 µM; MIC [29]: 2 µM; MIC [30]: 2 µM; MIC [31]: 8 µM
2 | CC[C@H](C)[C@H](NC(=O)CN)C(=O)NCC(=O)N[C@@H](C)C(=O)N[C@H](C(=O)N[C@@H](CC(C)C)C(=O)N[C@@H](CCCCN)C(=O)N[C@H](C(=O)N[C@@H](CC(C)C)C(=O)N[C@H](C(=O)N[C@H](C(=O)NCC(=O)N[C@@H](CC(C)C)C(=O)N1CCC[C@H]1C(=O)N[C@@H](C)C(=O)N[C@@H](CC(C)C)C(=O)N[C@H](C(=O)N[C@@H](CO)C(=O)N[C@@H](Cc1c[nH]c2ccccc12)C(=O)N[C@H](C(=O)N[C@@H](CCCCN)C(=O)N[C@@H](CCCNC(=N)N)C(=O)N[C@@H](CCCCN)C(=O)N[C@@H](CCCNC(=N)N)C(=O)N[C@@H](CCC(N)=O)C(=O)N[C@@H](CCC(N)=O)C(N)=O)[C@@H](C)CC)[C@@H](C)CC)[C@@H](C)O)[C@@H](C)O)C(C)C)C(C)C [MELITTIN] | 2 µM (≈ 5.69 µg/mL) | 8 µM (≈ 22.8 µg/mL) | 4 µM (≈ 11.4 µg/mL) | 2 µM (≈ 5.69 µg/mL) | 2 µM (≈ 5.69 µg/mL) | 2 µM (≈ 5.69 µg/mL) | 1 µM (≈ 2.85 µg/mL) | 4 µM (≈ 11.4 µg/mL) | 8 µM (≈ 22.8 µg/mL) | 4 µM (≈ 11.4 µg/mL) | 2 µM (≈ 5.69 µg/mL) | 8 µM (≈ 22.8 µg/mL) | 4 µM (≈ 11.4 µg/mL) | 8 µM (≈ 22.8 µg/mL) | 4 µM (≈ 11.4 µg/mL) | 2 µM (≈ 5.69 µg/mL) | 2 µM (≈ 5.69 µg/mL) | 8 µM (≈ 22.8 µg/mL) | 4 µM (≈ 11.4 µg/mL) | 8 µM (≈ 22.8 µg/mL) | MFC [22]: 8 µM (≈ 22.8 µg/mL); MFC [23]: 2 µM (≈ 5.69 µg/mL); MIC [28]: 4 µM; MIC [29]: 4 µM; MIC [30]: 4 µM; MIC [31]: 64 µM
